The values that follow come from ChEMBL document CHEMBL4145488, “Structure-based development of an osteoprotegerin-like glycopeptide that blocks RANKL/RANK interactions and reduces ovariectomy-induced bone loss in mice” (Eur J Med Chem, 2018).

Each structure is given as a SMILES string. Activity calls are given as the source filed them. The rule behind the calls is not given here. Where a SMILES comes first, the peptide text is derived from it. Bridges are numbered along the chain shown (N, C = ends). Triazole bridges read from a SMILES are 1,4-linked. [ ]: non-standard residue; d: D form. The star is where a group is joined. NH(β-GlcNAc) = CC(=O)N[C@@H]1[C@@H](O)[C@H](O)[C@@H](CO)O[C@H]1N*; Dap(N3) = [N-]=[N+]=NC[C@H](N)C(=O)O; Sec = N[C@@H](C[SeH])C(=O)O; Pra = C#CC[C@H](N)C(=O)O Where only a bound is given, the exact number is not on record here.

Data set [1] has as its system BMMC. The experiment in a line: Inhibition of RANKL/mCSF-induced osteoclast differentiation in C57BL/6 mouse BMMC assessed as reduction in TRAP-positive multinucleated cells at 30 uM by microscopic method relative to control. The format is functional. As to conditions: C57BL/6, BMMC.
Data set [2] deals with BMMC. The experiment in a line: Cytotoxicity against C57BL/6 mouse BMMC up to 100 uM after 48 hrs by CCK8 assay. The format is cell-based. The method, boiled down:
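BMMCs seeded at 1×10^5/mL and grown 24 h, then exposed to peptide at 0, 12.5, 25.0, 50.0 or 100.0 µM for 48 h. CCK-8 solution added for 2 h and absorbance read at 450 nm.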
A general note: Tetrazolium dyes change colour on reduction, which living cells bring about.

Data set [3] addresses T1, Tumor necrosis factor ligand superfamily member 11 (Homo sapiens, UniProt O14788).
T1 sequence (O14788 whole entry): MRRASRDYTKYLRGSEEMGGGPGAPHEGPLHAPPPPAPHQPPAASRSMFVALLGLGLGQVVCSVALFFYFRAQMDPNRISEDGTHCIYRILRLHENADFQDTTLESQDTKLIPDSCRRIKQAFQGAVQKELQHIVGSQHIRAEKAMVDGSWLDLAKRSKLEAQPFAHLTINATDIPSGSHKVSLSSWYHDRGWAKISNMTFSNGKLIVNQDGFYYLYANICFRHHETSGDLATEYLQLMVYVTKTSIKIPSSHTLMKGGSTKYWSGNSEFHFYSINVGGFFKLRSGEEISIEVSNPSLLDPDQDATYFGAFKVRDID
Kind of data set: (§1) Binding affinity to recombinant human sRANKL expressed in Escherichia coli by SPR assay. A digest of the protocol: (§2)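 SPR at 25 °C with recombinant sRANKL immobilized on a CM5 dextran chip at about 3500 RU. Surfaces regenerated between cycles with Gly-HCl at pH 2.5. kon, koff and Kd taken from kinetic fitting of the sensorgrams.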
A general note: Surface plasmon resonance follows binding to a sensor surface in real time, without labels.

The target of data set [4] is T2, Tumor necrosis factor ligand superfamily member 11 (Homo sapiens) (UniProt O14788).
T2 sequence (whole entry): T1 sequence (O14788 whole entry)
The experiment in a line: Binding affinity to recombinant human sRANKL expressed in Escherichia coli assessed as association constant by SPR assay. A digest of the protocol:
as §2

Data set [5] addresses T2, Tumor necrosis factor ligand superfamily member 11 (Homo sapiens). Kind of data set: Binding affinity to recombinant human sRANKL expressed in Escherichia coli assessed as dissociation constant by SPR assay. The method, boiled down: as §2
Data set [6] can be described thus: Drug metabolism assessed as alpha-chymotrypsin (unknown origin)-mediated compound degradation by measuring parent compound remaining after 8 hrs by HPLC analysis. As to conditions: human, read-out: Stability. The format is ADME. A digest of the protocol:
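Peptide exposed to α-chymotrypsin; percent residual peptide tracked by HPLC. Mean ± SEM of duplicate independent experiments.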

Data set [7] relates to BMMC. The experiment in a line: Inhibition of RANKL/mCSF-induced osteoclast differentiation in C57BL/6 mouse BMMC assessed as reduction in TRAP-positive multinucleated cells by microscopic method. The format is functional, cell-based. The conditions noted are these: for IC50: C57BL/6, BMMC.
In data set [8] the target is T2, Tumor necrosis factor ligand superfamily member 11 (Homo sapiens). The data set is described as §1. A digest of the protocol:
as §2

Data set [9] has as its target Tumor necrosis factor ligand superfamily member 11/11A (Mus musculus) (UniProt O35235+O35305). The experiment in a line: Inhibition of RANKL/RANK protein-protein interaction in mouse RAW264.7 cells assessed as reduction in RANKL-stimulated NF-kB signaling pathway activation by measuring decrease in IkBalpha phosphorylation after 2 hrs by immunoblot assay. It counts as cell-based. The method, boiled down:
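RAW264.7 cells (1×10^5/well) cultured 12 h, pretreated with or without peptide for 2 h, then stimulated with 300 ng/mL sRANKL for the indicated periods. Lysates (20 µg) run on SDS-PAGE and blotted for phospho-IκBα, IκBα and ERK2; ECL detection.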
A general note: Immunoblotting shows a protein as a band on a membrane.

Data set [10] has as its system Mus musculus. The experiment in a line: Inhibition of ovariectomy-induced trabecular bone loss in C57BL/6 mouse distal femur bone at 20 mg/kg/day, ip after 6 weeks by H and E staining based microscopic method. It counts as functional, organism-based. The method, boiled down: (§3)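 Female C57BL/6 mice, 6 weeks old, ovariectomized, six per group; 20.0 mg/kg i.p. daily in saline, or saline, for 6 weeks. Femurs fixed in 4 % paraformaldehyde for 4 days and decalcified in 10% EDTA for 2 weeks. 4 µm paraffin sections of the metaphysis stained with H&E (trabecular area) or TRAP (osteoclasts counted).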

In data set [11] the test system is Mus musculus. Kind of data set: Inhibition of ovariectomy-induced trabecular bone loss in C57BL/6 mouse assessed as reduction in TRAP-positive multinucleated cells in distal femur bone at 20 mg/kg/day, ip after 6 weeks by microscopic method. The format is functional, organism-based. A digest of the protocol:
as §3

Data set [12] concerns Mus musculus. The experiment in a line: Inhibition of ovariectomy-induced trabecular bone loss in C57BL/6 mouse distal femur bone assessed as increase in bone volume expressed per unit total volume at 20 mg/kg/day, ip after 6 weeks by micro-CT analysis. The format is functional, organism-based. A digest of the protocol:
(§4)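 Female C57BL/6 mice, 6 weeks old, ovariectomized, six per group; 20.0 mg/kg i.p. daily in saline, or saline vehicle, for 6 weeks. Femurs then scanned by micro-CT for BMD, Tb.N and BS/TV, with 2D/3D reconstruction.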

Data set [13] concerns Mus musculus. Kind of data set: Inhibition of ovariectomy-induced trabecular bone loss in C57BL/6 mouse distal femur bone assessed as increase in bone surface area expressed per unit total volume at 20 mg/kg/day, ip after 6 weeks by micro-CT analysis. The format is functional, organism-based. A digest of the protocol: as §4
Data set [14] deals with Mus musculus. The experiment in a line: Inhibition of ovariectomy-induced trabecular bone loss in C57BL/6 mouse distal femur bone assessed as increase in trabecular number at 20 mg/kg/day, ip after 6 weeks by micro-CT analysis. It counts as functional, organism-based. The method, boiled down:
as §4

In data set [15] the test system is Mus musculus. The experiment in a line: Inhibition of ovariectomy-induced trabecular bone loss in C57BL/6 mouse distal femur bone assessed as increase in bone mineral density at 20 mg/kg/day, ip after 6 weeks by micro-CT analysis. It counts as functional, organism-based. The method, boiled down:
as §4

The test system of data set [16] is Mus musculus. The experiment in a line: Inhibition of osteoclastogenesis in ovariectomized C57BL/6 mouse assessed as decrease in serum IL-6 level at 20 mg/kg/day, ip after 6 weeks by ELISA. It counts as functional, organism-based. The method, boiled down: (§5)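 Female C57BL/6 mice, 6 weeks old, ovariectomized; six per group (sham, OVX with saline, OVX with peptide). Peptide given at 20.0 mg/kg i.p. daily in saline for 6 weeks. Blood centrifuged and serum stored at -80 °C; IL-6, TRAcp5B, CTX-1 and TNF-α measured by ELISA kits.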

In data set [17] the test system is Mus musculus. The experiment in a line: Inhibition of osteoclastogenesis in ovariectomized C57BL/6 mouse assessed as decrease in serum TNFalpha level at 20 mg/kg/day, ip after 6 weeks by ELISA. The format is functional, organism-based. A digest of the protocol:
as §5

Data set [18] has as its system Mus musculus. The experiment in a line: Inhibition of osteoclastogenesis in ovariectomized C57BL/6 mouse assessed as decrease in serum CTX-1 level at 20 mg/kg/day, ip after 6 weeks by ELISA. The format is functional, organism-based. The method, boiled down:
as §5

Data set [19] relates to Mus musculus. Kind of data set: Inhibition of osteoclastogenesis in ovariectomized C57BL/6 mouse assessed as decrease in serum TRAcp5B level at 20 mg/kg/day, ip after 6 weeks by ELISA. The format is functional, organism-based. The method, boiled down:
as §5

Tumor necrosis factor ligand superfamily member 11/11A (Mus musculus), sequence (O35235 139-316 limits assumed): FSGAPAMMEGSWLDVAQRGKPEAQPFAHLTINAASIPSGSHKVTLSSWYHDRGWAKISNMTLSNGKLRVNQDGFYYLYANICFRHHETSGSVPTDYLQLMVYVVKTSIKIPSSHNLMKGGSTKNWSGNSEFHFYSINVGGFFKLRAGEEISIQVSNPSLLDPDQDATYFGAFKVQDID
Tumor necrosis factor ligand superfamily member 11/11A (Mus musculus), sequence (O35305 31-625 partner limits assumed): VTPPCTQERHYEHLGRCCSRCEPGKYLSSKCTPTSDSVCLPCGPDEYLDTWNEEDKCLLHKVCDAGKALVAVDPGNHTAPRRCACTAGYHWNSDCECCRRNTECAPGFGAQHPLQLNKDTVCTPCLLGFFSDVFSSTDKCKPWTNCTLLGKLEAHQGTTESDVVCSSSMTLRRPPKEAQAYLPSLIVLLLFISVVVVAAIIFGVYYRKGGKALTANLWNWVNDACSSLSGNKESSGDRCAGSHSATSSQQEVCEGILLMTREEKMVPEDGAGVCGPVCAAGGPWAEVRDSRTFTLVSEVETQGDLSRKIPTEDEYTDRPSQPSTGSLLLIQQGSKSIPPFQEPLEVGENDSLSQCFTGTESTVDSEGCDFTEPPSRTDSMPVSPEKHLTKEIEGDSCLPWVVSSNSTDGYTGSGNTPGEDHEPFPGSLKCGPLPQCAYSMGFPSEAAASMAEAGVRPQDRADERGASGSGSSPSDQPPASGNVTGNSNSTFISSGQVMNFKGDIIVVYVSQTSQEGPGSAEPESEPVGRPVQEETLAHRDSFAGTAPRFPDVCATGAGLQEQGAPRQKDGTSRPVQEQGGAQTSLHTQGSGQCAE

The inhibition is the relative decrease from the control value, in per cent. The Kd is a measure of binding affinity in units of concentration. `CC[C@H](C)[C@@H]1NC(=O)[C@H](CCC(=O)O)NC(=O)[C@H](CC(C)C)NC(=O)[C@H](Cc2ccc(O)cc2)NC(=O)[C@H](CCCNC(=N)N)NC(=O)CNC(=O)[C@H](CCC(=O)O)NC(=O)[C@H](CCCCN)NC(=O)[C@@H](NC(C)=O)CSSC[C@@H](C(=O)N[C@@H](CC(C)C)C(N)=O)NC(=O)[C@H](Cc2ccccc2)NC(=O)[C@H](CCC(=O)O)NC1=O` (Ac-CKEGRYLEIEFCL-NH2; disulfide 1-12): the inhibition at 30 µM in data set [1] was determined as 24.4%. Further, the Activity result in data set [2] is recorded as “Non-Toxic”. Besides, the Kd in data set [3] turned out to be 30.9 µM. Moreover, the Kapp turned out to be 212 M⁻¹ s⁻¹ in data set [4] and 0.0065 s⁻¹ in data set [5]. Besides, in data set [6], the remaining at 8 h was found to be 38.5%.

In the case of `CC[C@H](C)[C@@H]1NC(=O)[C@H](CCC(=O)O)NC(=O)[C@H](CC(C)C)NC(=O)[C@H](Cc2ccc(O)cc2)NC(=O)[C@H](CCCNC(=N)N)NC(=O)CNC(=O)[C@H](CCC(=O)O)NC(=O)[C@H](CCCCN)NC(=O)[C@@H](NC(C)=O)Cc2cn(nn2)C[C@@H](C(=O)N[C@@H](CC(C)C)C(N)=O)NC(=O)[C@H](Cc2ccccc2)NC(=O)[C@H](CCC(=O)O)NC1=O` (Ac-[Pra]KEGRYLEIEF[Dap(N3)]L-NH2; triazole 1-12), the inhibition at 30 µM in data set [1] came to 42.1%. For the same compound, in [2], the Activity result was “Non-Toxic”.

Broadly, the IC50 is the concentration that inhibits the measured activity by half. As to `CC[C@H](C)[C@@H]1NC(=O)[C@H](CCC(=O)O)NC(=O)[C@H](CC(C)C)NC(=O)[C@H](Cc2ccc(O)cc2)NC(=O)[C@H](CCCNC(=N)N)NC(=O)CNC(=O)[C@H](CCC(=O)O)NC(=O)[C@H](CCCCN)NC(=O)[C@@H](NC(=O)[C@H](CC(=O)N[C@@H]2O[C@H](CO)[C@@H](O)[C@H](O)[C@H]2NC(C)=O)NC(C)=O)CSSC[C@@H](C(=O)N[C@@H](CC(C)C)C(N)=O)NC(=O)[C@H](Cc2ccccc2)NC(=O)[C@H](CCC(=O)O)NC1=O` (Ac-D(NH(β-GlcNAc))CKEGRYLEIEFCL-NH2; disulfide 2-13), in data set [1], the inhibition at 30 µM came to 58.2%. Also, the inhibition result in [7] is “Dose-dependent effect”. For the same compound, the IC50 in data set [7] is 28.5 µM. The Activity result in data set [2] was “Non-Toxic”; in data set [8], “Dose-dependent effect”. Besides, in data set [3], the Kd worked out at 4.54 µM. In addition, the Kapp in data set [4] stood at 609 M⁻¹ s⁻¹; in data set [5] it was 0.0027 s⁻¹. Besides, the inhibition result in data set [9], in data set [10], in data set [11], in [12], in [13] and in [14] was “Active” throughout. For the same compound, the inhibition result in [15], in data set [16], in [17], in data set [18] and in data set [19] was “Active” each time. Moreover, in [6], the remaining at 8 h is over 60.7%.

Consider `CC[C@H](C)[C@@H]1NC(=O)[C@H](CCC(=O)O)NC(=O)[C@H](CC(C)C)NC(=O)[C@H](Cc2ccc(O)cc2)NC(=O)[C@H](CCCNC(=N)N)NC(=O)CNC(=O)[C@H](CCC(=O)O)NC(=O)[C@H](CCCCN)NC(=O)[C@@H](NC(C)=O)C[Se][Se]C[C@@H](C(=O)N[C@@H](CC(C)C)C(N)=O)NC(=O)[C@H](Cc2ccccc2)NC(=O)[C@H](CCC(=O)O)NC1=O` (Ac-[Sec]KEGRYLEIEF[Sec]L-NH2; diselenide 1-12), for which the inhibition at 30 µM in data set [1] came out at 40.6%. For the same compound, the Activity result in data set [2] is on record as “Non-Toxic”.

For the compound `CC[C@H](C)[C@H](NC(=O)[C@H](CC(C)C)NC(=O)[C@H](Cc1ccc(O)cc1)NC(=O)[C@@H]1CSSC[C@H](NC(=O)[C@@H](N)Cc2ccc(O)cc2)C(=O)N[C@@H](CCC(=O)O)C(=O)N[C@@H]([C@@H](C)CC)C(=O)N[C@@H](CCC(=O)O)C(=O)N[C@@H](Cc2ccccc2)C(=O)N1)C(=O)N[C@@H](CCCNC(=N)N)C(=O)O` (H-YCEIEFCYLIR-OH; disulfide 2-7), in data set [1], the inhibition at 30 µM came out at 55.6%. Moreover, the IC50 in [7] amounted to 25.3 µM. For the same compound, in data set [3], the Kd stood at 2.75 µM. Further, the Kapp was 496 M⁻¹ s⁻¹ in [4] and 0.0013 s⁻¹ in data set [5].
